The nature of assay [1]: reducers of endogenous Her2 protein level, primary screen, SKBR3 breast tumor cells, AlphaScreen, ATP viability (AID 461).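 As to Her2 level: lower value means less Her2 protein in the cells.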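 As to viability: percent of carrier control wells set as 100% viability.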 The conditions noted are these: 18-24 h, measured here: SKBR3 viability, ATP luminescence, at 10 µM.
The target of assay [2] is Receptor tyrosine-protein kinase erbB-2 (Homo sapiens) (UniProt P04626). The assay is described as above. As to conditions: 18-24 h, at 10 µM, stronger effect = lower value.
Receptor tyrosine-protein kinase erbB-2 (Homo sapiens), sequence (P04626 whole entry, looked up): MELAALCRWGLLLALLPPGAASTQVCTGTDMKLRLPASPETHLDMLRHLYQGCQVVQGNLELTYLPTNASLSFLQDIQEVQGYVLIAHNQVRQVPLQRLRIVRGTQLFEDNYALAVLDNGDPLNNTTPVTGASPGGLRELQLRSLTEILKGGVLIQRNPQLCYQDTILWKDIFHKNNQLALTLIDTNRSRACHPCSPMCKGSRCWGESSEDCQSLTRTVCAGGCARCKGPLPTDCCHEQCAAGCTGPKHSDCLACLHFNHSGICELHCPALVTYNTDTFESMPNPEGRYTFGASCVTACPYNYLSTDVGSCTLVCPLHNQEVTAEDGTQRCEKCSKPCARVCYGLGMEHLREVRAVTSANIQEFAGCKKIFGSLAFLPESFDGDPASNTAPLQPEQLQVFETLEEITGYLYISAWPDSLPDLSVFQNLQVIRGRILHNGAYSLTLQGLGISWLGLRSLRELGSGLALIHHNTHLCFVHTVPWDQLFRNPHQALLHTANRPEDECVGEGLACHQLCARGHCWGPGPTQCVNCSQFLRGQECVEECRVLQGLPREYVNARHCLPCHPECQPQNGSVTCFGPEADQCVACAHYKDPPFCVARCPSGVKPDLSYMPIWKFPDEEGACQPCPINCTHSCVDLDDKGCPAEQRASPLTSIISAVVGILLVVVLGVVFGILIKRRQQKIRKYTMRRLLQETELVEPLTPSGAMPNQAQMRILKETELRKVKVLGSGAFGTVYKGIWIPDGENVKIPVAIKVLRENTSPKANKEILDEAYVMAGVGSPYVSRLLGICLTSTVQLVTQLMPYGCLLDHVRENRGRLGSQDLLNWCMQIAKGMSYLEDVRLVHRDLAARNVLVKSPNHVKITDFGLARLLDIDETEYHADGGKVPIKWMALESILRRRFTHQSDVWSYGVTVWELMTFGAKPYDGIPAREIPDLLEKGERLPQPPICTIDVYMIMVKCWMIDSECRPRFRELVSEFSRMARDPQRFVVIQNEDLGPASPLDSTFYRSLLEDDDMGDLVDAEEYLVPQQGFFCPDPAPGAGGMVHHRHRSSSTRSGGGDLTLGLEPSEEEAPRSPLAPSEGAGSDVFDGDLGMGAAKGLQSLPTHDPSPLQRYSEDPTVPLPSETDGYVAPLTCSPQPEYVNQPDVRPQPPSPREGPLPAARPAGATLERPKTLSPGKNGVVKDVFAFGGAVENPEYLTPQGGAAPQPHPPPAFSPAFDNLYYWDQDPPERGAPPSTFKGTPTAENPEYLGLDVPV
A short description of assay [3]: SK-BR-3 cell growth inhibitors, pilot screen, 24 h, human (AID 572;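 active = viability at or below 10% of carrier control in both of two separate runs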;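 also: compound exposure lasted between 18 and 24 h rather than exactly 24 h; 100% = carrier-treated control wells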). The conditions noted are these: SK-BR-3 viability, CellTiter-Glo luminescence, at 10 µM, stronger effect = lower value. For orientation: In ATP-based viability assays light output follows the ATP content of the culture.
A short description of assay [4]: HUVEC growth inhibition – cell-based, human, primary screen (AID 575;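 active = viability at or below 30% in both replicate assays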;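 also: 100% = median of untreated cell wells with 0.1% DMSO on each plate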). The conditions noted are these: HUVEC proliferation, CellTiter-Glo luminescence, 72 h; at 10 µM; stronger effect = lower value. The essentials:
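Timing: 72 h treatment at 37 °C; material: HUVEC primary cells; technique: CellTiter-Glo luminescence measuring cellular ATP; controls: vehicle and MePR control wells; measure: percent of median DMSO-control luminescence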

The nature of assay [5]: growth inhibitors of H69AR lung tumor, primary screen, human, duplicate replicates (AID 580;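 active = viability at or under a set limit in both replicates, limit being median viability minus 3 SD, cut at about 48% in these data, passing the limit was not always enough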;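 also: 100% = mean luminescence of untreated wells and 0% = no signal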). As to conditions: H69AR lung tumor cells viability, ATP luminescence, 72 h; at 10 µM; stronger effect = lower value.
Assay [6] in a line: reversal of MRP1-mediated doxorubicin resistance, pilot screen, H69AR cells, doxorubicin co-treatment (AID 601;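 active = viability loss from added drug above about 55%, and viability with drug at most 40%, in both replicates, limit read from the data, passing the limit was not always enough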). As to conditions: CellTiter-Glo, 72 h, at 10 µM; for differential viability (reversal): stronger effect = higher value.
Assay [7] is described as follows: 384-well plate pilot, post-Golgi transport modulator project, inhibition of yeast transport mutant growth (AID 636; in the data active = inhibition above about 31%). As to conditions: absorbance 615 nm, about 18 h, stronger effect = higher value.
Assay [8] can be described thus: growth suppression of yeast trafficking mutant, preliminary HTS, modulators of trafficking downstream of Golgi apparatus project, 1536-format plate, OD 615 nm (AID 637; in the data active = inhibition above about 30%). The conditions noted are these: yeast transport mutant growth, absorbance 615 nm, 18 h; stronger effect = higher value.
The mark [9] stands for this setting: H69AR cells + 2 uM doxorubicin, measured here: viability with 2 uM doxorubicin, stronger effect = lower value.
Setting [10] is: H69AR cells, compound alone cytotoxicity.

The values below come from PubChem BioAssay.

Broadly, the viability is a read-out of living cells in per cent, often relative to untreated cells. The term inhibition denotes the drop in the measured response relative to a control, in per cent.

Each structure is given as a SMILES string. Active and inactive are the calls of the source.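 The calls were made as follows, unless noted: active = Her2 level under about 52% in both replicate screens, with viability over 70% of control (limit read from the data); inconclusive = Her2 under the limit in one screen only, or viability under 70%; inactive = Her2 level above the set limit.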

As for `C=C(C)Cn1c(SCC)nc2ccccc2c1=O`, the viability in assay [1] is 93%; in assay [3] it was 93% (inactive); in assay [4] it was 104% (inactive); in assay [5] it was 85.6% (inactive); in assay [6] (setting [9]), 88.6%; in assay [6] (setting [10]), 85.6%. Besides, the Her2 level in assay [2] is 97.5% (inactive). Besides, the differential viability (reversal) in assay [6] (H69AR cells + 2 uM doxorubicin) was -3% (inactive). For the same compound, the inhibition is -5.39% (inactive) in assay [7] and -3.27% (inactive) in assay [8].

As for `CCOC(=O)Nc1ccc2c(c1)N(C(=O)CN(CC)CC)c1ccccc1C=C2`, the viability in assay [1] is 87.5%; in assay [3] it was 87.5% (inactive); in assay [4] it was 97.3% (inactive); in assay [5] it was 91.4% (inactive); in assay [6] (setting [9]) it was 82.8%; in assay [6] (setting [10]), 91.4%. For the same compound, in assay [2], the Her2 level is 93% (inactive). Further, the differential viability (reversal) in assay [6] (H69AR cells + 2 uM doxorubicin) was 8.63% (inactive). Further, the results for the inhibition in assay [7] and in assay [8] were -4.61% (inactive) and 5.9% (inactive), respectively.

Consider `O=c1c2c3c(sc2nc2sc(C4CC4)nn12)CCCC3`, for which the viability in assay [1] is 110%; in assay [3], 110% (inactive); in assay [4] it was 82.7% (inactive); in assay [5], 79.7% (inactive); in assay [6] (setting [9]), 87.2%; in assay [6] (setting [10]) it was 79.7%. In addition, in assay [2], the Her2 level is 92.5% (inactive). Moreover, the differential viability (reversal) in assay [6] (H69AR cells + 2 uM doxorubicin) is -7.56% (inactive). The inhibition in assay [7] was -0.39% (inactive); in assay [8] it was 20.7% (inactive).

With `CCOC(=O)C(NC(=O)C1CCCN1C(=O)OCc1ccccc1)C(=O)OCC` (stereo not given), the viability in assay [1] was 104%; in assay [3], 104% (inactive); in assay [4] it was 98.2% (inactive); in assay [5], 99.8% (inactive); in assay [6] (setting [9]), 96.3%; in assay [6] (setting [10]), 99.8%. Moreover, the Her2 level in assay [2] is 94.5% (inactive). Besides, in assay [6] (H69AR cells + 2 uM doxorubicin), the differential viability (reversal) was 3.49% (inactive). Besides, the inhibition is -1.58% (inactive) in assay [7] and -1.77% (inactive) in assay [8].

In the case of `CN(C)C(=O)Cn1c(SCC(=O)NC2CCCCC2)nc2ccccc21`, the viability in assay [1] was 72%; in assay [3], 72% (inactive); in assay [4] it was 101% (inactive); in assay [5], 102% (inactive); in assay [6] (setting [9]), 87.5%; in assay [6] (setting [10]), 102%. Further, the Her2 level in assay [2] was 76% (inactive). For the same compound, in assay [6] (H69AR cells + 2 uM doxorubicin), the differential viability (reversal) is 14.8% (inactive). Moreover, the inhibition is -6.08% (inactive) in assay [7] and 0.16% (inactive) in assay [8].

Regarding `COc1ccc(OC)c(S(=O)(=O)N2c3ccccc3CC2C)c1` (stereo not given), the viability in assay [1] was 82.5%; in assay [3], 82.5% (inactive); in assay [4] it was 77.6% (inactive); in assay [5] it was 89.4% (inactive); in assay [6] (setting [9]), 101%; in assay [6] (setting [10]), 89.4%. In addition, the Her2 level in assay [2] is 109% (inactive). In assay [6] (H69AR cells + 2 uM doxorubicin), the differential viability (reversal) was -11.7% (inactive). Besides, the inhibition was -4.86% (inactive) in assay [7] and -3.93% (inactive) in assay [8].

Consider `CCOC(=O)C1CCN(Cc2c(O)ccc3ccccc23)CC1`, for which the viability in assay [1] is 126%; in assay [3] it was 126% (inactive); in assay [4], 83.6% (inactive); in assay [5] it was 98.2% (inactive); in assay [6] (setting [9]), 92.6%; in assay [6] (setting [10]), 98.2%. For the same compound, the Her2 level in assay [2] is 115% (inactive). In addition, the differential viability (reversal) in assay [6] (H69AR cells + 2 uM doxorubicin) is 5.58% (inactive). For the same compound, the inhibition in assay [7] was -7.67% (inactive); in assay [8], 5.4% (inactive).

Consider `CCOC(=O)N1CCN(c2cc(=O)n(-c3ccc(OCC)cc3)c(=O)[nH]2)CC1`, for which the viability in assay [1] was 106%; in assay [3], 106% (inactive); in assay [4], 104% (inactive); in assay [5] it was 97.5% (inactive); in assay [6] (setting [9]) it was 90.7%; in assay [6] (setting [10]), 97.5%. Also, in assay [2], the Her2 level was 100% (inactive). Further, in assay [6] (H69AR cells + 2 uM doxorubicin), the differential viability (reversal) is 6.84% (inactive). Further, the values for the inhibition in assay [7] and in assay [8] were -4.93% (inactive) and -1.97% (inactive), respectively.

On to `COCCCNS(=O)(=O)c1ccc2c(c1)CCN2C(C)=O`, for which the viability in assay [1] is 97%; in assay [3] it was 97% (inactive); in assay [4], 102% (inactive); in assay [5], 87.1% (inactive); in assay [6] (setting [9]), 105%; in assay [6] (setting [10]), 87.1%. Further, in assay [2], the Her2 level is 99% (inactive). Besides, in assay [6] (H69AR cells + 2 uM doxorubicin), the differential viability (reversal) was -17.4% (inactive). Besides, the figures for the inhibition in assay [7] and in assay [8] were -0.13% (inactive) and -0.32% (inactive), respectively.

With `CCc1nnc(NC(=O)CSc2nnc(-c3ccc(OC)cc3)n2C)s1`, the viability in assay [1] is 87%; in assay [3], 87% (inactive); in assay [4] it was 89.3% (inactive); in assay [5] it was 104% (inactive); in assay [6] (setting [9]), 98.6%; in assay [6] (setting [10]) it was 104%. In assay [2], the Her2 level is 94% (inactive). The differential viability (reversal) in assay [6] (H69AR cells + 2 uM doxorubicin) is 5.08% (inactive). Further, the inhibition in assay [7] is -2.8% (inactive); in assay [8], 1.8% (inactive).

As for `Cc1ccccc1-c1nc(CS(=O)(=O)CC(=O)NCc2ccc3c(c2)OCO3)c(C)o1`, the viability in assay [1] was 99%; in assay [3] it was 99% (inactive); in assay [4] it was 87.3% (inactive); in assay [5], 87.8% (inactive); in assay [6] (setting [9]), 85.5%; in assay [6] (setting [10]), 87.8%. Besides, the Her2 level in assay [2] is 89% (inactive). For the same compound, the differential viability (reversal) in assay [6] (H69AR cells + 2 uM doxorubicin) is 2.28% (inactive). Besides, the inhibition was -4.53% (inactive) in assay [7] and 3.61% (inactive) in assay [8].

Turning to `Cc1nc(C)c(C(=O)C2=C(O)C(=O)N(CCN3CCOCC3)C2c2cccnc2)s1` (stereo not given), the viability is 104% in assay [1]; 104% (inactive) in assay [3]; 99.1% (inactive) in assay [4]; 97.4% (inactive) in assay [5]; 87% in assay [6] (setting [9]); 97.4% in assay [6] (setting [10]). Moreover, the Her2 level in assay [2] is 93% (inactive). In addition, in assay [6] (H69AR cells + 2 uM doxorubicin), the differential viability (reversal) was 10.4% (inactive). The inhibition in assay [7] was -3.95% (inactive); in assay [8], 12.9% (inactive).

For `Cn1c(=O)c2c(nc(NCc3ccccc3)n2CCCc2ccccc2)n(C)c1=O`, the viability in assay [1] is 84%; in assay [3] it was 84% (inactive); in assay [4], 69.5% (inactive); in assay [5], 83.4% (inactive); in assay [6] (setting [9]), 93.2%; in assay [6] (setting [10]), 83.4%. Also, the Her2 level in assay [2] is 88% (inactive). Besides, in assay [6] (H69AR cells + 2 uM doxorubicin), the differential viability (reversal) was -9.82% (inactive). The inhibition was -0.81% (inactive) in assay [7] and -3.11% (inactive) in assay [8].

For `CSc1nnc(-c2ccc(NC(=O)CCc3ccccc3)cc2)n1C`, the viability in assay [1] is 91.5%; in assay [3], 91.5% (inactive); in assay [4], 111% (inactive); in assay [5], 87% (inactive); in assay [6] (setting [9]), 89.5%; in assay [6] (setting [10]), 87%. Moreover, in assay [2], the Her2 level is 82.5% (inactive). Also, in assay [6] (H69AR cells + 2 uM doxorubicin), the differential viability (reversal) was -2.53% (inactive). The inhibition is -4.59% (inactive) in assay [7] and 3.11% (inactive) in assay [8].

In the case of `CCOC(=O)Cn1c2c(c(=N)c3ccccc31)CCC2`, the viability is 122% in assay [1]; 122% (inactive) in assay [3]; 89.4% (inactive) in assay [4]; 92.6% (inactive) in assay [5]; 90.3% in assay [6] (setting [9]); 92.6% in assay [6] (setting [10]). Further, the Her2 level in assay [2] was 98% (inactive). For the same compound, the differential viability (reversal) in assay [6] (H69AR cells + 2 uM doxorubicin) is 2.31% (inactive). In addition, the inhibition in assay [7] was -6.27% (inactive); in assay [8] it was -1.15% (inactive).

On to `O=C(CNC(=O)c1ccccc1C(=O)O)c1ccccc1`, for which the viability in assay [1] is 128%; in assay [3], 128% (inactive); in assay [4], 100% (inactive); in assay [5] it was 90% (inactive); in assay [6] (setting [9]), 82.8%; in assay [6] (setting [10]), 90%. The Her2 level in assay [2] is 79.5% (inactive). In addition, the differential viability (reversal) in assay [6] (H69AR cells + 2 uM doxorubicin) was 7.15% (inactive). Moreover, the inhibition in assay [7] was 2.6% (inactive); in assay [8], -0.49% (inactive).
